According to ChEMBL document CHEMBL4765357, “Development of small-molecule inhibitors of fatty acyl-AMP and fatty acyl-CoA ligases in Mycobacterium tuberculosis” (Eur J Med Chem, 2020):
Values after ≈ are worked out from the molar mass of the structure shown.

How the values were obtained:
[1] = tested on: Mycobacterium tuberculosis; experiment: Antimycobacterial activity against Mycobacterium tuberculosis H37Rv ATCC 27294 assessed as inhibition of bacterial growth under GAST medium condition after 7 to 14 days by broth microdilution method; format: functional; details: time 7-14 day
Procedure, shortened: (§1)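 Mtb H37Rv ATCC 27294 by broth microdilution in GAST or 7H9 base with 5 g/L BSA fraction V, 0.8 g/L NaCl and 0.05% tyloxapol. Carbon source was 20 mM glycerol/10 mM glucose or 0.05 mM sodium palmitate. Compounds came from DMSO stocks with DMSO-only controls. Inoculum was 10⁴-10⁵ cells; growth was read at 7 and 14 days. MIC is the concentration giving >99% growth inhibition; runs were in triplicate.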

[2] = target: T1, Medium/long-chain-fatty-acid--CoA/3-oxocholest-4-en-26-oate--CoA ligase (Mycobacterium tuberculosis, UniProt P9WQ51); experiment: Inhibition of Mycobacterium tuberculosis H37Rv FACL19 Spectra expressed in Escherichia coli BL21(DE3) cells assessed as cleavage of MEsG by spectroscopic analysis; details: read-out: Ki(app)
T1 sequence (P9WQ51 whole entry): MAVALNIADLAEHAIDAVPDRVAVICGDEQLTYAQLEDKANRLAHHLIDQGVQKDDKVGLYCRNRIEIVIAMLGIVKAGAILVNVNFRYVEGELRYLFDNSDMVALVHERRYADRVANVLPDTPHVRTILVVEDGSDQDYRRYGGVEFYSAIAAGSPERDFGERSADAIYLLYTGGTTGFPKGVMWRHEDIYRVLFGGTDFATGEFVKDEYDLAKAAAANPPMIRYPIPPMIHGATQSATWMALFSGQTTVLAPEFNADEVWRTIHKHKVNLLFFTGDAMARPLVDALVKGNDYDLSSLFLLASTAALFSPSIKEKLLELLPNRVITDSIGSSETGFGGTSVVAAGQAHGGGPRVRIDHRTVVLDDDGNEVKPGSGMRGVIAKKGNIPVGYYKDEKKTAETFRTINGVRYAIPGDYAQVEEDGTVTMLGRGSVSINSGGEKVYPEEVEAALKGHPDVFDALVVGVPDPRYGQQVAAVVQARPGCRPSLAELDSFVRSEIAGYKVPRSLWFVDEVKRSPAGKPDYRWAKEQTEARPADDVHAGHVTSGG
Procedure, shortened: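 FACL19 (0.167 μM) with 250 μM dodecanoic acid in a coupled MesG assay with pyrophosphatase and nucleoside phosphorylase. Buffer was 50 mM Tris·HCl pH 8.0 with 2.5 mM ATP, 5 mM MgCl₂, 0.5 mM DTT and 150 mM hydroxylamine. Apparent Ki came from a Morrison tight-binding fit.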

[3] = target: T2, Long-chain-fatty-acid--AMP ligase FadD28 (Mycobacterium tuberculosis, UniProt P9WQ59); experiment: Inhibition of Mycobacterium tuberculosis H37Rv FAAL28 Spectra expressed in Escherichia coli BL21(DE3) cells assessed as cleavage of MEsG by spectroscopic analysis; details: read-out: Ki(app)
T2 sequence (P9WQ59 whole entry): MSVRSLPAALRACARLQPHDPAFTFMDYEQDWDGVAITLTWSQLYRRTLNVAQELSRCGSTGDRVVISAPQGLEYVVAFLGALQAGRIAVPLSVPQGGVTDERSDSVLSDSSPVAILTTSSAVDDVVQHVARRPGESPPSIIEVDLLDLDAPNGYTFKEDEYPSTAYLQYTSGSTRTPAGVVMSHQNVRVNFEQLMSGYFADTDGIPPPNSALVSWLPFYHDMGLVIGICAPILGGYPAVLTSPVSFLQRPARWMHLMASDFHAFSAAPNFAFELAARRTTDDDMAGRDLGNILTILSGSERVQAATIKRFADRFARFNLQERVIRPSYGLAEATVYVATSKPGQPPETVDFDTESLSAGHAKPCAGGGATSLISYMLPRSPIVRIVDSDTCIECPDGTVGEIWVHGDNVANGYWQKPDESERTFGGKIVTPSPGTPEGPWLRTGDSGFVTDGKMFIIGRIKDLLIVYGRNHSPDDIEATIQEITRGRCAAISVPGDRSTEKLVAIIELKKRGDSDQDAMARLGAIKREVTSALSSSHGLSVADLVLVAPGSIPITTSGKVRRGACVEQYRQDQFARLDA
Procedure, shortened: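 Coupled continuous assay with pyrophosphatase (0.04 U) and nucleoside phosphorylase (0.1 U), using 0.45 μM FAAL28 and 33 μM tetradecanoic acid. Buffer was 50 mM Tris·HCl pH 8.0 with 2.5 mM ATP, 5 mM MgCl₂, 0.5 mM DTT, 150 mM hydroxylamine and 0.2 mM MesG. Apparent Ki came from a Morrison equation fit.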

[4] = tested on: Mycobacterium tuberculosis; experiment: Antimycobacterial activity against Mycobacterium tuberculosis H37Rv ATCC 27294 assessed as inhibition of bacterial growth under 7H9 medium condition after 7 to 14 days by broth microdilution method; format: functional; details: time 7-14 day; procedure, shortened: as §1
[5] = tested on: Mycobacterium tuberculosis; experiment: Antimycobacterial activity against Mycobacterium tuberculosis H37Rv ATCC 27294 assessed as inhibition of bacterial growth under 7H9 medium condition after 7 to 14 days in presence of palmitate by broth microdilution method; format: functional; details: time 7-14 day; procedure, shortened: as §1
Vero = experiment: Cytotoxicity against African green monkey Vero cells assessed as reduction in cell viability after 72 hrs by MTT assay; format: cell-based; details: Chlorocebus sabaeus
Procedure, shortened: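 Vero cells were seeded at (2.5–5.0) × 10⁴ per well in MEM with 5% FBS and penicillin/streptomycin. Compounds were added from 20 mM DMSO stocks to a final 100 μM. Controls were 0.5% and 50% DMSO, all in triplicate. After 72 h at 37 °C in 5% CO₂, cells got 1 mg/mL MTT for 3 h. Formazan was dissolved in isopropanol and read at 570/650 nm, with viability expressed relative to DMSO control.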

| Structure (SMILES) | MIC [1] [µM] | Ki [2] [µM] | Ki [3] [µM] | MIC [4] [µM] | MIC [5] [µM] | IC50 (Vero) [µM] |
| --- | --- | --- | --- | --- | --- | --- |
| Nc1ncnc2c1ncn2[C@@H]1O[C@H](COS(=O)(=O)NC(=O)CCCCCCCCCCOc2cccc(Cl)c2)[C@@H](O)[C@H]1O | 25 (≈ 16 µg/mL) | 26.4 | 0.5 |  |  |  |
| Nc1ncnc2c1ncn2[C@@H]1O[C@H](CNS(=O)(=O)NC(=O)CCCCCCCCCCOc2ccccc2)[C@@H](O)[C@H]1O | 1.56 (≈ 0.945 µg/mL) | > 100 | 3.1 |  |  |  |
| CCCCCC(=O)NS(=O)(=O)OC[C@H]1O[C@@H](n2cnc3c(N)ncnc32)[C@H](O)[C@@H]1O | 100 (≈ 44.4 µg/mL) | > 100 | > 100 | > 100 | > 100 | 48.6 |
| CCCCCCCCCCCCCCCCCCCC(=O)NS(=O)(=O)OC[C@H]1O[C@@H](n2cnc3c(N)ncnc32)[C@H](O)[C@@H]1O | > 100 |  |  | > 100 | > 100 | 0.1 |
| COc1cccc(OCCCCCCCCCCC(=O)NS(=O)(=O)OC[C@H]2O[C@@H](n3cnc4c(N)ncnc43)[C@H](O)[C@@H]2O)c1 | 25 (≈ 15.9 µg/mL) | > 100 | 1.7 |  |  |  |
| Nc1ncnc2c1ncn2[C@@H]1O[C@H](COS(=O)(=O)NC(=O)CCCCCCCCCCSc2ccccc2)[C@@H](O)[C@H]1O | > 50 | 41.6 | 6.3 |  |  |  |
| Nc1ncnc2c1ncn2[C@@H]1O[C@H](COS(=O)(=O)NC(=O)CCCCCCCCCCOc2cccc(C(F)(F)F)c2)[C@@H](O)[C@H]1O | 25 (≈ 16.9 µg/mL) | 13.5 | 4.4 |  |  |  |
| Nc1ncnc2c1ncn2[C@@H]1O[C@H](COS(=O)(=O)NC(=O)CCCCCCCCCCOc2cccc3ccccc23)[C@@H](O)[C@H]1O | > 50 | 9.64 | 25.2 |  |  |  |
| Nc1ncnc2c1ncn2[C@@H]1O[C@H](COS(=O)(=O)NC(=O)CCCCCCCCCCCOc2ccccc2)[C@@H](O)[C@H]1O | 12.5 (≈ 7.76 µg/mL) | > 100 | 2.6 |  |  |  |
| Nc1ncnc2c1ncn2[C@@H]1O[C@H](COS(=O)(=O)NC(=O)CCCCCCCCCCOc2ccc(Br)cc2)[C@@H](O)[C@H]1O | > 50 | 10.4 | 4 |  |  |  |
| CCCCCCCC(=O)NS(=O)(=O)OC[C@H]1O[C@@H](n2cnc3c(N)ncnc32)[C@H](O)[C@@H]1O | 12.5 (≈ 5.91 µg/mL) | > 100 | > 100 | 100 (≈ 47.3 µg/mL) | > 100 | 6 |
| Nc1ncnc2c1ncn2[C@@H]1O[C@H](COS(=O)(=O)NC(=O)CCCCCCCCCCOc2ccc3ccccc3c2)[C@@H](O)[C@H]1O | > 50 | 20.4 | 1.88 |  |  |  |
| Nc1ncnc2c1ncn2[C@@H]1O[C@H](COS(=O)(=O)NC(=O)CCCCCCCCCCOc2ccc(Cl)cc2)[C@@H](O)[C@H]1O | 6.25 (≈ 4.01 µg/mL) | 13.7 | 2.2 |  |  |  |
| CCCCCCCCCCCCCCCCCC(=O)NS(=O)(=O)OC[C@H]1O[C@@H](n2cnc3c(N)ncnc32)[C@H](O)[C@@H]1O | 100 (≈ 61.3 µg/mL) | 2.4 | 0.5 | 100 (≈ 61.3 µg/mL) | > 100 | 0.1 |
| Nc1ncnc2c1ncn2[C@@H]1O[C@H](COS(=O)(=O)NC(=O)CCCCCCCCCCNc2ccccc2)[C@@H](O)[C@H]1O | 12.5 (≈ 7.57 µg/mL) | 63.4 | 7.3 |  |  |  |
| COc1ccc(OCCCCCCCCCCC(=O)NS(=O)(=O)OC[C@H]2O[C@@H](n3cnc4c(N)ncnc43)[C@H](O)[C@@H]2O)cc1 | > 50 | > 100 | 6.6 |  |  |  |

| Structure (SMILES) | MIC [1] [µM] | Ki [2] [µM] | Ki [3] [µM] | MIC [4] [µM] | MIC [5] [µM] | IC50 (Vero) [µM] |
| --- | --- | --- | --- | --- | --- | --- |
| Nc1ncnc2c1ncn2[C@@H]1O[C@H](COS(=O)(=O)NC(=O)CCCCCCCCCCOc2cccc(F)c2)[C@@H](O)[C@H]1O | 25 (≈ 15.6 µg/mL) | 7.3 | 1.6 |  |  |  |
| Nc1ncnc2c1ncn2[C@@H]1O[C@H](COS(=O)(=O)NC(=O)CCCCCCCCCCOc2ccccc2C(F)(F)F)[C@@H](O)[C@H]1O | > 50 | 28.5 | 1.3 |  |  |  |
| CCCCCCCCCCCCCC(=O)NS(=O)(=O)OC[C@H]1O[C@@H](n2cnc3c(N)ncnc32)[C@H](O)[C@@H]1O | 0.39 (≈ 0.217 µg/mL) | 10 | 1.4 | 50 (≈ 27.8 µg/mL) | 100 | 0.9 |
| Nc1ncnc2c1ncn2[C@@H]1O[C@H](CNS(=O)(=O)OCCCCCCCCCCCOc2ccccc2)[C@@H](O)[C@H]1O | > 50 | > 100 | > 100 |  |  |  |
| CCCCCCCCCCCCCCCC(=O)NS(=O)(=O)OC[C@H]1O[C@@H](n2cnc3c(N)ncnc32)[C@H](O)[C@@H]1O | 6.25 (≈ 3.65 µg/mL) |  | 1 | 100 (≈ 58.5 µg/mL) | > 100 | 0.3 |
| Nc1ncnc2c1ncn2[C@@H]1O[C@H](COS(=O)(=O)NC(=O)CCCCCCCCCCOc2ccccc2Cl)[C@@H](O)[C@H]1O | > 50 | > 100 | 3.6 |  |  |  |
| Nc1ncnc2c1ncn2[C@@H]1O[C@H](COS(=O)(=O)NCCCCCCCCCCCOc2ccccc2)[C@@H](O)[C@H]1O | > 50 | > 100 | > 100 |  |  |  |
| Nc1ncnc2c1ncn2[C@@H]1O[C@H](COS(=O)(=O)NC(=O)CCCCCCCCCCOc2ccc(F)cc2)[C@@H](O)[C@H]1O | 12.5 (≈ 7.81 µg/mL) | 11.4 | 0.3 |  |  |  |
| Nc1ncnc2c1ncn2[C@@H]1O[C@H](COS(=O)(=O)NC(=O)CCCCCCCCCCOc2ccccc2F)[C@@H](O)[C@H]1O | > 50 | > 100 | 1.5 |  |  |  |
| Nc1ncnc2c1ncn2[C@@H]1O[C@H](COS(=O)(=O)NC(=O)CCCCCCCCCCOc2ccc(C(F)(F)F)cc2)[C@@H](O)[C@H]1O | 25 (≈ 16.9 µg/mL) | 34.4 | 15.6 |  |  |  |
| COc1ccccc1OCCCCCCCCCCC(=O)NS(=O)(=O)OC[C@H]1O[C@@H](n2cnc3c(N)ncnc32)[C@H](O)[C@@H]1O | > 50 | > 100 | > 100 |  |  |  |
| CCCC(=O)NS(=O)(=O)OC[C@H]1O[C@@H](n2cnc3c(N)ncnc32)[C@H](O)[C@@H]1O | > 100 | > 100 | > 100 | > 100 | > 100 | 81.4 |
| C#CCCCCCCCCC(=O)NS(=O)(=O)OC[C@H]1O[C@@H](n2cnc3c(N)ncnc32)[C@H](O)[C@@H]1O | 1.56 (≈ 0.796 µg/mL) | > 100 | > 100 | 50 (≈ 25.5 µg/mL) | 50 | 9.7 |
| Nc1ncnc2c1ncn2[C@@H]1O[C@H](COS(=O)(=O)NC(=O)CCCCCCCCCOc2ccccc2)[C@@H](O)[C@H]1O | 50 (≈ 29.6 µg/mL) | > 100 | 6.7 |  |  |  |
| CCCCCCCCCC(=O)NS(=O)(=O)OC[C@H]1O[C@@H](n2cnc3c(N)ncnc32)[C@H](O)[C@@H]1O | 1.56 (≈ 0.781 µg/mL) | > 100 | 88 | 100 (≈ 50.1 µg/mL) | > 100 | 10.1 |
